# ChEMBL document CHEMBL1148348, “New manzamine alkaloids from an Indo-Pacific sponge. Pharmacokinetics, oral availability, and the significant activity of several manzamines against HIV-I, AIDS opportunistic infections, and inflammatory diseases” (J Med Chem, 2004)
# Key:
# [1] = system: Cryptococcus neoformans; experiment: Inhibitory concentration against Cryptococcus neoformans; Not active; assay type: functional, organism-based
# [2] = system: Staphylococcus aureus; experiment: Inhibitory concentration against Staphylococcus aureus; Not active; assay type: functional, organism-based
# [3] = system: Staphylococcus aureus; experiment: Inhibitory concentration against methicillin-resistant Staphylococcus aureus; Not active; assay type: functional, organism-based
# [4] = system: Mycobacterium intracellulare; experiment: Inhibitory concentration against Mycobacterium intracellular; Not active; assay type: functional, organism-based
# [5] = system: Human immunodeficiency virus 1; experiment: Effective concentration against HIV-1; assay type: functional, organism-based
# [6] = system: Cryptococcus neoformans; experiment: Inhibitory concentration against Cryptococcus neoformans; assay type: functional, organism-based
# [7] = system: Staphylococcus aureus; experiment: Inhibitory concentration against Staphylococcus aureus; assay type: functional, organism-based
# [8] = system: Staphylococcus aureus; experiment: Inhibitory concentration against methicillin-resistant Staphylococcus aureus; assay type: functional, organism-based
# [9] = Half-life at 10 mg/kg in rat upon intravenous administration; assay type: ADME, organism-based; design: dose 10 mg/kg, route intravenous; details: in vivo
# In short: (§1)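 Male Sprague-Dawley rats (280-320 g), jugular/carotid cannulated the day before, fasted until 12 h post-dose. Given 10 mg/kg iv as a 5 min jugular infusion, approx. 3 mg/mL in 10% v/v ethanol/50 mM tartrate buffer pH 3.0. Carotid blood sampled over 96 h; plasma by validated HPLC/MS (LOQ 10 ng/mL). Parameters estimated from mean plasma concentrations, n = 3.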
# [10] = Partition coefficient (logP); assay type: physicochemical; details: octanol/water
# [11] = system: Mycobacterium intracellulare; experiment: Inhibitory concentration against Mycobacterium intracellular; assay type: functional, organism-based
# [12] = system: Mycobacterium intracellulare; experiment: Minimal inhibitory concentration against Mycobacterium intracellular; Range is 0.5-6.25 ug/mL; assay type: functional
# [13] = Cmax in rats; assay type: ADME, organism-based; details: rat, in vivo
# [14] = system: Staphylococcus aureus; experiment: Minimal inhibitory concentration against methicillin-resistant Staphylococcus aureus; Range is 0.5-6.25 ug/mL; assay type: functional
# [15] = Plasma clearance at 10 mg/kg in rat upon intravenous administration; assay type: ADME, organism-based; design: dose 10 mg/kg, route intravenous; in short: as §1
# [16] = Tmax in rats; assay type: ADME, organism-based; details: rat, in vivo
# [17] = Oral bioavailability in rat; assay type: ADME, organism-based; details: in vivo
# [18] = Apparent volume of distribution at 10 mg/kg in rat upon intravenous administration; assay type: ADME, organism-based; design: dose 10 mg/kg, route intravenous; details: in vivo; in short: as §1
# [19] = system: Staphylococcus aureus; experiment: Minimal inhibitory concentration against Staphylococcus aureus; Range is 0.5-6.25 ug/mL; assay type: functional
# [20] = organism: Rattus norvegicus; experiment: Concentration for 50% increase in lactate dehydrogenase release in rat neonatal brain microglia cells; assay type: functional
# In short: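 Lactate dehydrogenase released from rat neonatal brain microglia serves as the marker of cell toxicity. The value is expressed as LDH50.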
# [21] = organism: Rattus norvegicus; experiment: Inhibitory activity against superoxide anion generation in rat neonatal brain microglia cells; assay type: functional, cell-based
# In short: (§2)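 Rat neonatal brain microglia stimulated with phorbol ester. Release of superoxide anion or thromboxane B2 is measured, and inhibition is expressed as IC50.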
# [22] = Inhibitory activity against thromboxane B2; design: species or system Rattus norvegicus; in short: as §2
Structure (SMILES),IC50 [1],IC50 [2],IC50 [3],IC50 [4],EC50 [5] [µM],further results
"Oc1cccc2c3cc[nH]c(C4=C[C@]56CC/C=C\CCCCN7CC[C@@H]4[C@]4(C[C@@H]8/C=C\CCC[C@@H](O5)N8[C@H]46)C7)c-3nc12 [12,28-OXA-8-HYDROXY-MANZAMINE A]",Not Active,Not Active,Not Active,Not Active,,
OC1=C[C@@]2(O)CC/C=C\CCCCN3CC[C@@H]1[C@]1(C[C@@H]4/C=C\CCCCN4[C@H]12)C3 [IRCINOL A],Not Active,Not Active,,,,
"C1=C(c2[nH]ccc3c4ccccc4nc2-3)[C@@H]2CCN3CCCC/C=C\CC[C@]14O[C@@H]1CCC/C=C\[C@H]5C[C@@]2(C3)[C@H]4N51 [12,28-OXAMANZAMINE A]",Not Active,Not Active,Not Active,Not Active,22.2,
O[C@]12C=C(c3[nH]ccc4c5ccccc5nc3-4)[C@@H]3CCN(CCCC/C=C\CC1)C[C@@]31C[C@@H]3/C=C\CCCCN3[C@H]12 [MANZAMINE],,,,,4.2,IC50 [6]: 3 µg/mL; IC50 [7]: 0.5 µg/mL; IC50 [8]: 0.7 µg/mL; half-life [9]: 53.7 h; logP [10]: 8.34; IC50 [11]: 0.35 µg/mL; MIC [12]: < 6.25 µg/mL; Cmax [13]: 1070 ng/mL; MIC [14]: < 6.25 µg/mL; clearance [15]: 5.1 mL/min/kg; Tmax [16]: 10 h; bioavailability [17]: 20.6%; Vd [18]: 23.7 L/kg; MIC [19]: < 6.25 µg/mL
Oc1cccc2c1[nH]c1c(C3=C[C@@]4(O)CC/C=C\CCCCN5CC[C@@H]3[C@]3(CC6/C=C\CCCCN6[C@H]34)C5)nccc12 (stereo partly specified),,,,,,LDH50 [20]: >30 µM; IC50 [21]: > 30 µM; MIC [12]: < 6.25 µg/mL; IC50 [22]: > 30 µM; MIC [19]: < 6.25 µg/mL
O=C1CCCN2[C@@H](CC1)C[C@]13CN4CCCC/C=C\CC[C@](O)(C=C(c5nccc6c5[nH]c5ccccc56)C1CC4)[C@H]23 (stereo partly specified) [MANZAMINE E],Not Active,Not Active,Not Active,,,
Cc1cn([C@H]2C[C@H](N=[N+]=[N-])[C@@H](CO)O2)c(=O)[nH]c1=O [ZIDOVUDINE],,,,,0.004,
O=CC1=C[C@@]2(O)CC/C=C\CCCCN3CC[C@@H]1[C@]1(C[C@@H]4/C=C\CCCCN4[C@H]12)C3 [IRCINAL],Not Active,Not Active,Not Active,Not Active,,
O=C1CCCN2[C@@H](CC1)C[C@]13CN4CCCC/C=C\CC[C@](O)(C=C(c5nccc6c5[nH]c5c(O)cccc56)C1CC4)[C@H]23 (stereo partly specified) [MANZAMINE F],,Not Active,Not Active,,,
